Data published in ChEMBL document CHEMBL1155468, “Syntheses and evaluation of anticonvulsant profile and teratogenicity of novel amide derivatives of branched aliphatic carboxylic acids with 4-aminobenzensulfonamide” (J Med Chem, 2010).
Active and inactive are the calls of the source. No cut-off for these calls is given here.

Columns and labels:
Rattus norvegicus [1] = assay: Anticonvulsant activity in po dosed rat assessed as inhibition of maximal electroshock-induced seizures
Mus musculus [2] = assay: Anticonvulsant activity in CF1 albino mouse assessed as inhibition of subcutaneous pentylenetetrazole-induced seizures at 30 mg/kg, ip after 0.5 hrs; format: functional, organism-based; set-up: dose 30 mg/kg
Outline: (§1)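 Adult male CF no. 1 albino mice (18-25 g) dosed ip with compound suspended in 0.5% methylcellulose (0.01 mL/g). Convulsant: pentylenetetrazol dissolved in 0.9% saline as a 0.85% solution for mice, given subcutaneously.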

Rattus norvegicus [3] = assay: Anticonvulsant activity in Sprague-Dawley rat assessed as inhibition of maximal electroshock-induced seizures at 30 mg/kg, po after 4 hrs
Rattus norvegicus [4] = assay: Anticonvulsant activity in Sprague-Dawley rat assessed as inhibition of maximal electroshock-induced seizures at 30 mg/kg, po after 30 mins
Mus musculus [5] = assay: Teratogenic effect in SWV mouse assessed as fetuses with neural tube deffects at 164 mg/kg, ip administered on morning of day 8 of gestation; format: toxicity, organism-based; set-up: dose 164 mg/kg, route intraperitoneal; conditions: in vivo
Mus musculus [6] = assay: Neurotoxicity in CF1 albino mouse assessed as motor impairment at 100 mg/kg, ip after 4 hrs; format: toxicity, organism-based; set-up: dose 100 mg/kg, route intraperitoneal; conditions: in vivo
Mus musculus [7] = assay: Anticonvulsant activity in CF1 albino mouse assessed as inhibition of maximal electroshock-induced seizures at 30 mg/kg, ip after 4 hrs; format: functional, organism-based; set-up: dose 30 mg/kg
Outline: (§2)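 Test compounds suspended in 0.5% methylcellulose and given ip to adult male CF no. 1 albino mice (18-25 g) at 0.01 mL/g body weight before maximal electroshock challenge.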

Mus musculus [8] = assay: Teratogenic effect in SWV mouse assessed as live fetuses at 164 mg/kg, ip administered on morning of day 8 of gestation; format: toxicity, organism-based; set-up: dose 164 mg/kg, route intraperitoneal; conditions: in vivo
Mus musculus [9] = assay: Anticonvulsant activity in CF1 albino mouse assessed as inhibition of maximal electroshock-induced seizures at 30 mg/kg, ip after 0.5 hrs; format: functional, organism-based; set-up: dose 30 mg/kg
Outline: as §2

Mus musculus [10] = assay: Teratogenic effect in SWV mouse assessed as live fetuses at 325 mg/kg, ip administered on morning of day 8 of gestation; format: toxicity, organism-based; set-up: dose 325 mg/kg, route intraperitoneal; conditions: in vivo
Mus musculus [11] = assay: Anticonvulsant activity in CF1 albino mouse assessed as inhibition of maximal electroshock-induced seizures at 100 mg/kg, ip after 4 hrs; format: functional, organism-based; set-up: dose 100 mg/kg
Outline: as §2

Mus musculus [12] = assay: Anticonvulsant activity in CF1 albino mouse assessed as inhibition of subcutaneous pentylenetetrazole-induced seizures at 100 mg/kg, ip after 4 hrs; format: functional, organism-based; set-up: dose 100 mg/kg
Outline: as §1

Rattus norvegicus [13] = species: Rattus norvegicus; assay: Protective index, ratio of TD50 for rat to ED50 for maximal electroshock-induced rat seizure model
Rattus norvegicus [14] = assay: Neurotoxicity in Sprague-Dawley rat assessed as motor impairment at 30 mg/kg, po after 0.25 to 4 hrs; conditions: in vivo
Mus musculus [15] = assay: Anticonvulsant activity in CF1 albino mouse assessed as inhibition of maximal electroshock-induced seizures at 300 mg/kg, ip after 0.5 hrs; format: functional, organism-based; set-up: dose 300 mg/kg
Outline: as §2

Mus musculus [16] = assay: Neurotoxicity in CF1 albino mouse assessed as motor impairment at 30 mg/kg, ip after 4 hrs; format: toxicity, organism-based; set-up: dose 30 mg/kg, route intraperitoneal; conditions: in vivo
Mus musculus [17] = assay: Teratogenic effect in SWV mouse assessed as resorptions at 164 mg/kg, ip administered on morning of day 8 of gestation; format: toxicity, organism-based; set-up: dose 164 mg/kg, route intraperitoneal; conditions: in vivo
Rattus norvegicus [18] = assay: Anticonvulsant activity in Sprague-Dawley rat assessed as inhibition of maximal electroshock-induced seizures at 30 mg/kg, po after 1 hr
Mus musculus [19] = assay: Neurotoxicity in CF1 albino mouse assessed as motor impairment at 30 mg/kg, ip after 0.5 hrs; format: toxicity, organism-based; set-up: dose 30 mg/kg, route intraperitoneal; conditions: in vivo
Mus musculus [20] = assay: Teratogenic effect in SWV mouse assessed as resorptions at 325 mg/kg, ip administered on morning of day 8 of gestation; format: toxicity, organism-based; set-up: dose 325 mg/kg, route intraperitoneal; conditions: in vivo
Mus musculus [21] = assay: Anticonvulsant activity in CF1 albino mouse assessed as inhibition of maximal electroshock-induced seizures at 100 mg/kg, ip after 0.5 hrs; format: functional, organism-based; set-up: dose 100 mg/kg
Outline: as §2

Rattus norvegicus [22] = assay: Anticonvulsant activity in Sprague-Dawley rat assessed as inhibition of maximal electroshock-induced seizures at 30 mg/kg, po after 15 mins
Mus musculus [23] = assay: Neurotoxicity in CF1 albino mouse assessed as motor impairment at 100 mg/kg, ip after 0.5 hrs; format: toxicity, organism-based; set-up: dose 100 mg/kg, route intraperitoneal; conditions: in vivo
Mus musculus [24] = assay: Anticonvulsant activity in CF1 albino mouse assessed as inhibition of maximal electroshock-induced seizures at 300 mg/kg, ip after 4 hrs; format: functional, organism-based; set-up: dose 300 mg/kg
Outline: as §2

Mus musculus [25] = assay: Anticonvulsant activity in CF1 albino mouse assessed as inhibition of subcutaneous pentylenetetrazole-induced seizures at 300 mg/kg, ip after 4 hrs; format: functional, organism-based; set-up: dose 300 mg/kg
Outline: as §1

Mus musculus [26] = assay: Anticonvulsant activity in CF1 albino mouse assessed as inhibition of subcutaneous pentylenetetrazole-induced seizures at 30 mg/kg, ip after 4 hrs; format: functional, organism-based; set-up: dose 30 mg/kg
Outline: as §1

Mus musculus [27] = assay: Teratogenic effect in SWV mouse assessed as fetuses with neural tube deffects at 325 mg/kg, ip administered on morning of day 8 of gestation; format: toxicity, organism-based; set-up: dose 325 mg/kg, route intraperitoneal; conditions: in vivo
Mus musculus [28] = assay: Neurotoxicity in CF1 albino mouse assessed as motor impairment at 300 mg/kg, ip after 4 hrs; format: toxicity, organism-based; set-up: dose 300 mg/kg, route intraperitoneal; conditions: in vivo
Mus musculus [29] = assay: Teratogenic effect in SWV mouse assessed as resorptions at 294 mg/kg, ip administered on morning of day 8 of gestation; format: toxicity, organism-based; set-up: dose 294 mg/kg, route intraperitoneal; conditions: in vivo
Outline: (§3)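 SWV inbred mice: two-month-old nulligravid females mated overnight with males and checked for vaginal plugs next morning; gestation onset taken as 10 p.m. the previous night. On gestation day 8.5 each dam got one ip injection, 0.55–2.7 mmol/kg, in 25% aqueous Cremophor EL (vehicle controls dosed alike), 10 μL/g body weight. Litters and implants tallied; resorptions and live fetuses reported as counts with percentages.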

Mus musculus [30] = assay: Teratogenic effect in SWV mouse assessed as fetuses with neural tube deffects at 148 mg/kg, ip administered on morning of day 8 of gestation; format: toxicity, organism-based; set-up: dose 148 mg/kg, route intraperitoneal; conditions: in vivo
Outline: (§4)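 Two-month-old nulligravid SWV females were mated overnight and checked for vaginal plugs the next morning; gestation onset was set at 10 p.m. the previous night. On gestation day 8.5, each dam received a single ip injection (0.55-2.7 mmol/kg range) or vehicle (25% aqueous Cremophor EL) at 10 μL/g body weight. Litters were scored for implants, resorptions, live and dead fetuses, and fetuses with neural tube defects.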

Mus musculus [31] = assay: Anticonvulsant activity in CF1 albino mouse assessed as inhibition of subcutaneous pentylenetetrazole-induced seizures at 100 mg/kg, ip after 0.5 hrs; format: functional, organism-based; set-up: dose 100 mg/kg
Outline: as §1

Rattus norvegicus [32] = assay: Anticonvulsant activity in Sprague-Dawley rat assessed as inhibition of maximal electroshock-induced seizures at 30 mg/kg, po after 2 hrs
Mus musculus [33] = assay: Teratogenic effect in SWV mouse assessed as live fetuses at 486 mg/kg, ip administered on morning of day 8 of gestation; format: toxicity, organism-based; set-up: dose 486 mg/kg, route intraperitoneal; conditions: in vivo
Outline: as §3

Mus musculus [34] = assay: Teratogenic effect in SWV mouse assessed as resorptions at 148 mg/kg, ip administered on morning of day 8 of gestation; format: toxicity, organism-based; set-up: dose 148 mg/kg, route intraperitoneal; conditions: in vivo
Outline: as §3

Mus musculus [35] = assay: Teratogenic effect in SWV mouse assessed as fetuses with neural tube deffects at 486 mg/kg, ip administered on morning of day 8 of gestation; format: toxicity, organism-based; set-up: dose 486 mg/kg, route intraperitoneal; conditions: in vivo
Outline: as §4

Mus musculus [36] = assay: Teratogenic effect in SWV mouse assessed as resorptions at 486 mg/kg, ip administered on morning of day 8 of gestation; format: toxicity, organism-based; set-up: dose 486 mg/kg, route intraperitoneal; conditions: in vivo
Outline: as §3

Mus musculus [37] = assay: Teratogenic effect in SWV mouse assessed as fetuses with neural tube deffects at 294 mg/kg, ip administered on morning of day 8 of gestation; format: toxicity, organism-based; set-up: dose 294 mg/kg, route intraperitoneal; conditions: in vivo
Outline: as §4

Mus musculus [38] = assay: Anticonvulsant activity in CF1 albino mouse assessed as inhibition of subcutaneous pentylenetetrazole-induced seizures at 300 mg/kg, ip after 0.5 hrs; format: functional, organism-based; set-up: dose 300 mg/kg
Outline: as §1

Mus musculus [39] = assay: Teratogenic effect in SWV mouse assessed as live fetuses at 294 mg/kg, ip administered on morning of day 8 of gestation; format: toxicity, organism-based; set-up: dose 294 mg/kg, route intraperitoneal; conditions: in vivo
Outline: as §4

Mus musculus [40] = assay: Neurotoxicity in CF1 albino mouse assessed as motor impairment at 300 mg/kg, ip after 0.5 hrs; format: toxicity, organism-based; set-up: dose 300 mg/kg, route intraperitoneal; conditions: in vivo
Mus musculus [41] = assay: Teratogenic effect in SWV mouse assessed as live fetuses at 148 mg/kg, ip administered on morning of day 8 of gestation; format: toxicity, organism-based; set-up: dose 148 mg/kg, route intraperitoneal; conditions: in vivo
Outline: as §4

Structure (SMILES)	ED50 (Rattus norvegicus [1])	Activity (Mus musculus [2])	Activity (Rattus norvegicus [3])	Activity (Rattus norvegicus [4])	Activity (Mus musculus [6])	Activity (Mus musculus [7])	Activity (Mus musculus [9])	Activity (Mus musculus [11])	Activity (Mus musculus [12])	Ratio TD50/ED50 (Rattus norvegicus [13])	Activity (Rattus norvegicus [14])	Activity (Mus musculus [15])	Activity (Mus musculus [16])	Activity (Rattus norvegicus [18])	Activity (Mus musculus [19])	Activity (Mus musculus [21])	Activity (Mus musculus [23])	Activity (Mus musculus [24])	Activity (Mus musculus [25])	Activity (Mus musculus [26])	further results
CCCCC(CC)C(=O)Nc1ccc(S(N)(=O)=O)cc1 (stereo unspecified)	23.9 mg/kg	inactive	Active	inactive	Non-toxic	inactive	inactive	Active	inactive	>21	Non-toxic	Active	Non-toxic	Active	Non-toxic	Active	Non-toxic	Active	inactive	inactive	Activity (Mus musculus [5]): 5.2%; Activity (Mus musculus [8]): 80.8%; Activity (Mus musculus [10]): 25.8%; Activity (Mus musculus [17]): 19.2%; Activity (Mus musculus [20]): 74.2%; Activity (Rattus norvegicus [22]): inactive; Activity (Mus musculus [27]): 14.7%
CCC(C)CC(=O)Nc1ccc(S(N)(=O)=O)cc1 (stereo unspecified)	16.4 mg/kg	inactive	Active	Active	Non-toxic	inactive	inactive	inactive	inactive	>30.4	Non-toxic	inactive	Non-toxic	Active	Non-toxic	inactive	Non-toxic	inactive	inactive	inactive	Activity (Mus musculus [28]): Non-toxic; Activity (Mus musculus [29]): 32.5%; Activity (Mus musculus [30]): 1.1%; Activity (Mus musculus [31]): inactive; Activity (Rattus norvegicus [32]): Active; Activity (Mus musculus [33]): 32%; Activity (Mus musculus [34]): 10.6%; Activity (Mus musculus [35]): 9.4%; Activity (Mus musculus [36]): 68%; Activity (Mus musculus [37]): 9.9%; Activity (Mus musculus [38]): inactive; Activity (Mus musculus [39]): 67.5%; Activity (Mus musculus [40]): Non-toxic; Activity (Mus musculus [41]): 89.4%
